Data on 21 molecules can be found in BindingDB's records for doi:10.1021/jm060253o (University of Bologna, 2006).

The target in series [1] is Breakpoint cluster region protein/Tyrosine-protein kinase ABL1 (Homo sapiens, UniProt P00519+P11274). The experiment in a line: Antiproliferative activity against human K562 cell line expressing Bcr-Abl. Summed up:
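Cell growth inhibition measured by counting cells with an automatic cell counter in sensitive HL60, MDR HL60R and Bcr-Abl-expressing K562 cells. IC50 is the concentration inhibiting 50% of cell growth.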

Series [2] in a line: Antiproliferative activity against MDR human HL60R cell line.

Breakpoint cluster region protein/Tyrosine-protein kinase ABL1, sequence (P00519 whole entry): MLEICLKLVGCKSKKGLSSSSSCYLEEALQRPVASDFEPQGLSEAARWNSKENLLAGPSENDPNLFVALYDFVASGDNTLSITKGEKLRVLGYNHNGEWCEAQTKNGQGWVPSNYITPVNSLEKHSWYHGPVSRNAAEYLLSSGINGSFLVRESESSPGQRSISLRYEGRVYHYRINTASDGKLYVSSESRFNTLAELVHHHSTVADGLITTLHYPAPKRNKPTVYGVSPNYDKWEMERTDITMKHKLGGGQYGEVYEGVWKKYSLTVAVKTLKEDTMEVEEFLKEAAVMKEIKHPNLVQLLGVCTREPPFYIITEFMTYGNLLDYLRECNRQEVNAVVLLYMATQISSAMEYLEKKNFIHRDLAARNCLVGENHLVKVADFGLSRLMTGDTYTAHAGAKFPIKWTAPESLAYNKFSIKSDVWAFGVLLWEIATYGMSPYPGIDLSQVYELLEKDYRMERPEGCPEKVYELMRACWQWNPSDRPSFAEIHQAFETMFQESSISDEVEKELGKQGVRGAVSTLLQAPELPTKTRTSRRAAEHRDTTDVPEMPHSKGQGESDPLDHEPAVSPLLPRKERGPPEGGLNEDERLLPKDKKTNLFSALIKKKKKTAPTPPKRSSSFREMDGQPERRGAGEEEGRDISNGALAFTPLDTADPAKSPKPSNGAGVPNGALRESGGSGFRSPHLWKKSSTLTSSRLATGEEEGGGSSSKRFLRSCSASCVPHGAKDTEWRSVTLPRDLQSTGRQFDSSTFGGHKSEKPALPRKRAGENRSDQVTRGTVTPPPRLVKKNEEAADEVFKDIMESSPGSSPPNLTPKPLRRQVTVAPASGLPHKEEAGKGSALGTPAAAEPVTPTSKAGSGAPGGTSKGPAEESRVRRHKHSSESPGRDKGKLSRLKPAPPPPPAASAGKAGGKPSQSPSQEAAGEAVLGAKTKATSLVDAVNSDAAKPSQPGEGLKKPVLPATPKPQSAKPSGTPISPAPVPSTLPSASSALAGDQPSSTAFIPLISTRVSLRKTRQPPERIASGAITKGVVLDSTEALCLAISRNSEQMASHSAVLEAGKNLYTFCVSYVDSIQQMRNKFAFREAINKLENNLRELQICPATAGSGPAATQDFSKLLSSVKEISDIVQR
Breakpoint cluster region protein/Tyrosine-protein kinase ABL1, sequence (P11274 whole entry): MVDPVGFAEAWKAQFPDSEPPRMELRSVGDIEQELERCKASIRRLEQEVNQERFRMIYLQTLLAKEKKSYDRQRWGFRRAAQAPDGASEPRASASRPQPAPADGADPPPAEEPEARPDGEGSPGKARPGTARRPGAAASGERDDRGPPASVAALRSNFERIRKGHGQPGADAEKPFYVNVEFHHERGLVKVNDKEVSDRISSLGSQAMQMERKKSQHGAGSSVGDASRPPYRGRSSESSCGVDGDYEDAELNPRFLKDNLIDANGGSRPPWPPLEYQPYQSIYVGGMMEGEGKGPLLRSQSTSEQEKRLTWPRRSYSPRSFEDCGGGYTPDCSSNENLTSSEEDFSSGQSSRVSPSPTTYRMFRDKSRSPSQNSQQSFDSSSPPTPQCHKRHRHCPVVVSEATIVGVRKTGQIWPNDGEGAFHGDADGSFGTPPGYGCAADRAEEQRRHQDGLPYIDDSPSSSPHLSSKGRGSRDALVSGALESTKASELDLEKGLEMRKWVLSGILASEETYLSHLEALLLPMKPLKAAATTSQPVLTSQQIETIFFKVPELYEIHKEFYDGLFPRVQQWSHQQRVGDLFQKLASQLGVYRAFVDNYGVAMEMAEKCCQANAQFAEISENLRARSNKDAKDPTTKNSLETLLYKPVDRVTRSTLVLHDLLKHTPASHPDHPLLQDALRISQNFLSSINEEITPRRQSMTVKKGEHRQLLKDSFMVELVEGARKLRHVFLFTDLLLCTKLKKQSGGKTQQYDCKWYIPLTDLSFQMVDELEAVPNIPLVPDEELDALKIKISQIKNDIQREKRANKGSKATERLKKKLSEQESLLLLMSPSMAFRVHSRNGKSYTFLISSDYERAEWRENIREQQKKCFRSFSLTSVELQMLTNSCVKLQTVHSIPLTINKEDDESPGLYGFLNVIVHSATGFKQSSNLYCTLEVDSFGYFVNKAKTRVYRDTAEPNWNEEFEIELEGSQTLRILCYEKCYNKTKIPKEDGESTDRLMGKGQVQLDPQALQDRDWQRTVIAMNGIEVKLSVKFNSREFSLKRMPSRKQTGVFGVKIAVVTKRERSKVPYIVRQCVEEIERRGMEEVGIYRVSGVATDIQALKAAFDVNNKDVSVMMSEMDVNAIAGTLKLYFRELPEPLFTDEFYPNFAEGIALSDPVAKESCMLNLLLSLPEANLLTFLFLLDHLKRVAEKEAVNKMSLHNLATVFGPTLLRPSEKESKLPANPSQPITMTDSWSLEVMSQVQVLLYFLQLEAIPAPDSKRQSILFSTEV

A word on the IC50: it is the midpoint of a concentration-inhibition curve. Take `COc1cc(/C=C/c2cccc(O)c2)cc(OC)c1` [3-[(E)-2-(3,5-Dimethoxy-phenyl)-vinyl]-phenol]: the IC50 in series [1] was 26 µM; in series [2] it was over 100 µM.

Consider `COc1ccc(-c2ccccc2-c2cc(OC)cc(OC)c2)cc1` [4,3'',5''-trimethoxy-[1,1';2',1'']-terphenyl], for which, in series [1], the IC50 was 6 µM.

In the case of `COc1cc(/C=C/c2ccccc2O)cc(OC)c1` [2-[(E)-2-(3,5-dimethoxy-phenyl)-vinyl]-phenol], the results for the IC50 in series [1] and in series [2] were 24 µM and 68 µM, respectively.

Turning to `COc1ccc(-c2ccc(-c3cc(OC)cc(OC)c3)cc2)cc1` [4,3'',5''-trimethoxy-[1,1';4',1'']-terphenyl], the IC50 in series [1] and in series [2] was over 100 µM throughout.

Regarding `Oc1ccc(-c2ccc(-c3cc(O)cc(O)c3)cc2)cc1` [[1,1';4',1'']-terphenyl-4,3'',5''-triol], the IC50 in series [1] was 20 µM; in series [2], 23 µM.

`COc1ccc(/C=C/c2cc(OC)cc(OC)c2)cc1`: 10 µM corresponded to half-maximal inhibition in series [1] (IC50).

`COc1ccc(-c2cccc(-c3cc(OC)cc(OC)c3)c2)cc1` [4,3'',5''-trimethoxy-[1,1';3',1'']-terphenyl]: the results for the IC50 in series [1] and in series [2] were 10 µM and 80 µM, respectively.

For `COc1cc(/C=C/c2cc(OC)c(O)c(OC)c2)cc(OC)c1` [4-[(E)-2-(3,5-dimethoxy-phenyl)-vinyl]-2,6-dimethoxy-phenol], the IC50 was 23 µM in series [1] and over 100 µM in series [2].

For `Oc1ccc(/C=C/c2cc(O)cc(O)c2)cc1` [5-[(E)-2-(4-hydroxyphenyl)ethenyl]benzene-1,3-diol], the half-inhibitory concentration (IC50) stood at 28 µM in series [1] and 60 µM in series [2].

On to `COc1cc(OC)cc(-c2ccccc2-c2ccc(O)cc2)c1` [3'',5''-dimethoxy-[1,1';2',1'']-terphenyl-4-ol], for which the IC50 in series [1] was 14 µM; in series [2], 28 µM.

In the case of `COc1cc(OC)cc(-c2ccc(-c3ccc(O)cc3)cc2)c1` [3'',5''-dimethoxy-[1,1';4,1'']-terphenyl-4-ol], the IC50 was determined as 35 µM in series [1] and 23 µM in series [2].

As to `Oc1ccc(-c2cccc(-c3cc(O)cc(O)c3)c2)cc1` [[1,1';3',1'']-terphenyl-4,3'',5''-triol], the half-inhibitory concentration (IC50) was 20 µM in series [1] and 58 µM in series [2].

In series [1], `COc1cc(/C=C/c2cc(Cl)ccc2O)cc(OC)c1` [4-chloro-2-[(E)-2-(3,5-dimethoxy-phenyl)-vinyl]-phenol] came in with an IC50 of 16 µM.

For `COc1cc(/C=C/c2cc(C(C)(C)C)c(O)c(C(C)(C)C)c2)cc(OC)c1` [2,6-di-tert-butyl-4-[(E)-2-(3,5-dimethoxy-phenyl)-vinyl]-phenol], in series [1], the IC50 is over 100 µM.

With `COc1cc(OC)cc(-c2cccc(-c3ccc(O)cc3)c2)c1` [3'',5''-dimethoxy-[1,1';3',1'']-terphenyl-4-ol], the IC50 amounted to 14 µM in series [1] and 20 µM in series [2].

Regarding `Oc1ccc(-c2ccccc2-c2cc(O)cc(O)c2)cc1` [[1,1';2',1'']-terphenyl-4,3'',5''-triol], the values for the IC50 in series [1] and in series [2] were 8 µM and 12 µM, respectively.

For `COc1cc(OC)cc(-c2ccc3cc(OC)ccc3c2)c1` [2-(3,5-Dimethoxy-phenyl)-6-methoxy-naphthalene], the IC50 in series [1] and in series [2] was over 100 µM in each case.

For the molecule `COc1cc(/C=C/c2ccc(O)cc2)cc(OC)c1` [4-[2-(3,5-Dimethoxy-phenyl)-vinyl]-phenol], the IC50 in series [1] worked out at 10 µM; in series [2], 42 µM.

In series [1], `COc1cc(/C=C/c2cccc(OC)c2O)cc(OC)c1` [2-[(E)-2-(3,5-dimethoxyphenyl)vinyl]-6-methoxyphenol] yielded an IC50 of 8 µM.

Regarding `COc1cc(OC)cc(-c2ccc3cc(O)ccc3c2)c1` [6-(3,5-dimethoxy-phenyl)-naphthalen-2-ol], the IC50 amounted to 42 µM in series [1] and 16 µM in series [2].

In turn, `Oc1cc(O)cc(-c2ccc3cc(O)ccc3c2)c1` [5-(6-hydroxy-naphtalen-2-yl)-benzene-1,3-diol] yielded an IC50 in series [1] of 20 µM.
